Assay outcomes: PubChem BioAssay, several laboratories
UPR XBP1 act = activators of adaptive arm of unfolded protein response (XBP1); CHO-XBP1 luciferase reporter, IRE1-XBP1 UPR activation, luminescence; percent of tunicamycin response, DMSO as zero; activation, % at 20 µM; hit rate 0.33% among 330,000; AID 463104;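 active = versus positive control, 20 µM dose yields 30% or more activation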;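 note: 100% = tunicamycin at 10 µg/mL and 0% = DMSO only wells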
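Material: CHO-XBP1 cells stably carrying IRE1-XBP1-driven luciferase reporter | Medium: F12 with 10% serum | Compound dosing: 20 µM single concentration, DMSO 1% | Incubation: Overnight seeding at 37 °C, 6 h compound treatment at 37 °C | Detection: Steady-Glo luminescence read | Read-out basis: % activation of reporter signal versus tunicamycin and DMSO controls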
A1 inh = inhibitors of the anti-apoptotic protein A1, read as caspase activation | MEF A1-2A-BIM cells, Caspase-Glo 3/7 luminescence, 3 h; percent of clofoctol response, vehicle zero | caspase activation, % (no concentration beside the values) | hit rate 0.066% among 330,000;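 active = over half of replicate activation scores above 10%, or exactly half above 10 with the replicate mean above 10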
CHOP UPR activ = activators of apoptotic arm of unfolded protein response (CHOP); CHO-CHOP luciferase reporter, UPR activation, luminescence; percent of tunicamycin response over DMSO baseline; activation, % at 10 µM; hit rate 0.34% among 330,000;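 active = at 10 µM dose, activation of 40% or more, normalized to positive control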;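 note: 100% = tunicamycin at 10 µg/mL and 0% = DMSO alone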
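Dosing – one dose, 10 µM in 0.5% DMSO · System – CHO-CHOP cells, stable luciferase reporter of PERK-eIF2a-CHOP signalling · Input – 500 cells/well · Control set – tunicamycin 10 µg/mL final as positive, DMSO-only wells as negative · Timing – 6 h compound treatment, 37 °C · Measure – % activation vs tunicamycin · Technique – luminescence read with Steady-Glo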
MC4R antag cAMP = human MC4R antagonism in cAMP assay; P32245; MC4R-expressing cells, MTII-stimulated cAMP, LANCE TR-FRET; inhibition, % at 6.5 µM; hit rate 0.48% among 360,000; AID 540295;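 active = inhibition above its plate's cutoff, the mean of tested wells on that plate plus 3 SD, cut at about 29% in these data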;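 note: 0% = Melanotan II alone and 100% = Melanotan II plus saturating MCL0020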
Target sequence (P32245 whole entry, looked up): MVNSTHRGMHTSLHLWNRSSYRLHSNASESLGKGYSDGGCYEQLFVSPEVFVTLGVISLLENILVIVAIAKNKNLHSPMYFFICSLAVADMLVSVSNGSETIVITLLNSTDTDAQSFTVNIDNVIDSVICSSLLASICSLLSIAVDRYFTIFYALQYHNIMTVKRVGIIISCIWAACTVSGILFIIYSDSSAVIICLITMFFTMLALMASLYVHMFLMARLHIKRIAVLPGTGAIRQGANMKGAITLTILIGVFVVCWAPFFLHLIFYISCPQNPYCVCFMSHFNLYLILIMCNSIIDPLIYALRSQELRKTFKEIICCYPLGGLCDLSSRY
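Material: human MC4R-expressing U2OS cells. Probe or stimulus: Melanotan II challenge. Dosing: 6.5 µM single dose. Times: 30-min compound, 1-h challenge, 1-h detection, room temperature. Technique: TR-FRET with Eu-cAMP and labeled anti-cAMP, 671 nm. Replication: singlicate.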
MC4R barr agon = agonists of human melanocortin 4 receptor (MC4R) beta-arrestin; hit rate 0.98% among 360,000; AID 540308; U2OS MC4R beta-arrestin complementation, luminescence; percent of melanotan II response, DMSO zero; P32245; activation, % at 8.9 µM;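 active = activation above a per-plate cutoff, the mean activation of sample wells on that plate plus 3 SD, cut at about 8% in these data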
MC4R barr ag = human MC4R beta-arrestin agonism confirmation; U2OS MC4R beta-arrestin recruitment, luminescence; scaled DMSO 0%, Melanotan II 100%; activation, % at 8.9 µM; hit rate 31% among 2,400; AID 602192; shares compounds with MC4R barr agon;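 active = mean activation across replicates above the hit cutoff set in the earlier primary screen, cut at about 8% in these data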
MOR-DOR barr ag = activates mu-delta opioid heterodimer, MC4R agonist counter-screen | shares compounds with MC4R barr agon | activation, % at 9.2 µM | AID 602194 | hit rate 5.8% among 2,400 | U2OS PathHunter beta-arrestin, beta-gal luminescence; percent of deltorphin B response, DMSO zero;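 active = mean activation across replicates exceeds the hit threshold derived in the earlier primary screen, cut at about 18% in these data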;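 note: 100% = deltorphin B at 0.9 µM final and 0% = DMSO alone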
* hit, by the source's call; ? = inconclusive; · = no result shown. The list is not random: actives were taken first. Their share in the collection is about 2%.

SMILES	UPR XBP1 act	A1 inh	CHOP UPR activ	MC4R antag cAMP	MC4R barr agon	MC4R barr ag	MOR-DOR barr ag
Cc1cccc(NC(=S)NC(=O)C(c2ccccc2)c2ccccc2)n1	7	-1	0	-13	33*	20*	7
O=C(Nc1ccccc1Cl)C1CCCN(S(=O)(=O)c2cccc3cccnc23)C1 (centres undefined)	-3	?	-2	2	1	·	·
CCOc1ccccc1-c1nc(-c2ccc(NC(=O)Cc3ccc(OC)cc3)cc2)no1	5	0	3	-13	21*	25*	21*
COc1ccc(O)c(-c2cc(C(F)(F)C(F)F)nc(-c3ccccc3)n2)c1	3	0	-2	-2	14*	17*	1
O=C(c1ccc(COc2ccccc2Br)o1)N1N=C(C(F)F)CC1(O)C(F)F (centres undefined)	-2	0	1	13	15*	8	11
CCCCCCCC/C=C\CCCCCCCC(=O)NCCc1ccc(O)c(O)c1	17	12*	148*	14	9.8*	7	5
COc1ccc(-c2csc(NC(=S)NC(=O)c3ccco3)n2)cc1Br	9	0	1	5	-2	·	·
O=C(Nc1ccc(Br)cc1)c1ccc(CSC2=NCCS2)cc1	14	0	2	1	29*	3	13
CCOC(=O)c1ccc(N/C=C/C(=O)c2ccccc2)cc1	-1	-6	3	7	-1	·	·
Cc1cc(C)cc(OCC(O)CN2CCC(CN3C(=O)c4cccc5cccc(c45)C3=O)CC2)c1 (centres undefined)	0	0	0	9	31*	33*	14
Oc1ccc(Br)cc1/C=N/NC(=S)NCCc1ccccc1	0	0	1	-2	2	·	·
COCCN1C[C@@H](CO)O[C@@H](n2cnc3c(NCCO)ncnc32)C1	·	·	·	6	0	·	·
COc1cc(/C=C/C(=O)OCC(=O)NCCc2ccccc2)ccc1OC(F)F	-1	0	-1	1	3	·	·
Cc1cccc(Nc2nnc(SCC(=O)NC(=O)Nc3ccc4c(c3)OCCO4)s2)c1	-3	-2	2	-1	22*	11*	3
O=C(CNCCC1=CCCCC1)Nc1ccc(N2CCCCCC2)cc1	-1	1	-5	6	13*	9.4*	16
COc1ccc(/C=C/C(=O)Nc2ccc(OC)cc2[N+](=O)[O-])cc1	3	0	2	-4	32*	7	10
COc1ccc(C(C(=O)NC2CCCCC2)N(C(=O)CCl)c2ccc(OC)cc2)cc1 (centres undefined)	-1	1	36	7	1	·	·
CN(C)CCCN(C(=O)c1ccc2c(c1)CCCC2)c1nc2ccc(F)cc2s1	1	0	3	-4	6	·	·
CCOC(=O)c1cccc(NC(=O)CSc2nnc(COc3ccccc3C)o2)c1	0	1	-1	-12	11*	3	9
C=CCOc1ccc(/C=C/C(=O)OCC(=O)NCc2cccc(OC)c2)cc1	0	·	2	3	28*	2	5
CSc1ccc(C(=O)NC2CCSc3ccccc32)cc1 (centres undefined)	3	-1	0	-4	21*	3	6
CCc1nc2ccc(C(=O)NCCCN3CCCC3=O)cn2c1N(CC)C(=O)NCCc1ccccc1	·	·	·	-3	-1	·	·
COc1ccccc1C(=O)NC(=S)Nc1ccc(NC(=O)c2cccs2)cc1	-6	0	1	9	27*	5	5
O=C(CSc1ccc(Cl)cc1)Nc1ccccc1N1CCN(C(=O)c2ccc(Cl)cc2)CC1	1	1	4	1	-1	·	·
C=CCSc1nc2c(c(=O)[nH]c(=O)n2C)n1Cc1ccc(C)cc1	9	0	2	-42	14*	1	6
SMILES	UPR XBP1 act	A1 inh	CHOP UPR activ	MC4R antag cAMP	MC4R barr agon	MC4R barr ag	MOR-DOR barr ag
Cc1cc2oc(C(=O)Nc3ccc(S(=O)(=O)Nc4nccs4)cc3)cc(=O)c2cc1Cl	-3	0	1	6	9.7*	-2	2
COc1ccc(/C=C/CN2CCC(C(=O)NC(c3ccc(F)cc3)c3ccc4ccccc4n3)CC2)cc1 (centres undefined)	·	·	·	7	2	·	·
CCCCNC(=O)C1(C)CCN1C(=O)Cc1cccc2ccccc12 (centres undefined)	·	·	·	-5	-1	·	·
CC1CC(O)C2C3(C)CCCC2(COC3=O)C12CCC1(CCOC1=O)O2 (centres undefined)	·	·	·	3	0	·	·
COc1cccc(Nc2nc(C(N)C3CCCCC3)cs2)n1 (centres undefined)	·	·	·	-1	4	·	·
COC(=O)c1ccc2c(=O)[nH]c(CSc3nc(-c4ccc(F)cc4)cs3)nc2c1	0	0	0	14	10*	-1	1
CNc1nc(-c2ccccc2)nc(-c2ccc(OC)cc2)c1C#N	-3	0	-1	1	-2	·	·
COc1ccc(OC)c(NC(=O)c2cc(-c3cc(C)ccc3O)n[nH]2)c1	3	?	4	0	10*	2	15
Cc1cc(C)cc(OCC(=O)Nc2nc(-c3ccccn3)cs2)c1	1	·	1	-9	12*	3	3
COC(=O)C1Cc2c([nH]c3ccccc23)C2CCC(=O)N12 (centres undefined)	·	·	·	-4	0	·	·
COc1ccc(NC(=O)C2(C)CCCN(C(C)C)C2)cc1F (centres undefined)	·	·	·	2	0	·	·
Cc1ccc(NC(=O)C2C3/C=C\CCCCC32)cc1C (centres undefined)	1	0	3	-4	19*	2	6
CCOc1ccc2oc(C(=O)OCC(=O)NCc3ccc(OC)cc3)c(C)c2c1	0	0	-1	-3	30*	1	7
CC(c1ccccc1)c1nnc(NC(=O)c2ccc3c(c2)OCO3)s1 (centres undefined)	2	0	5	3	15*	-2	4
CCOC(=O)c1c(NC(=O)CC(C)C)sc(C(C)=O)c1C	0	0	0	2	2	·	·
CSCCC(NC(=O)c1ccco1)C(=O)NCCc1ccc(Cl)cc1 (centres undefined)	2	·	1	5	-1	·	·
CC(C)(C)c1ccc(C(=O)Nc2cccc([N+](=O)[O-])c2)cc1	·	-4	·	16	6	·	·
CC(=O)NC(=Cc1ccccc1)C(=O)N1CCCC1C(=O)O (centres undefined)	·	·	·	-2	-2	·	·
C=CCN1C(=O)C(CC(=O)Nc2ccc(OCCC)cc2)N(CCCN2CCN(Cc3ccccc3)CC2)C1=S (centres undefined)	7	1	4	8	22*	9.4*	22*
Cc1ccc(NC(=O)C2(C)CCN2Cc2cccc3c2OCO3)cc1O (centres undefined)	·	·	·	-19	3	·	·
CC(C)(C)c1ccc2c(c1)OC(C(=O)N/N=C\c1ccc[nH]1)CO2 (centres undefined)	-4	24*	-1	11	11*	4	10
O=C(Nc1ccc(F)cc1)c1cc(-c2ccncc2)nc2c(Cl)cccc12	3	1	0	-2	12*	1	10
